Source: PubChem
KCNK9 inh: inhibitors of human KCNK9 two-pore domain potassium channel. Q9NPC2. HEK293 KCNK9, FluxOR thallium flux fluorescence; hits give low values. B-score at 10 µM. 1.2% of 310,000 active. AID 488922;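 active means ratio B-score over 3 SD below the library mean, with starting fluorescence within 5 SD of its mean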;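 further: negative B-score means less thallium flux so channel inhibition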
KCNQ1 inh: inhibitors of human KCNQ1 potassium channel; P51787; CHO-K1 KCNQ1, FluxOR thallium flux fluorescence; hits give high values; B-score at 10 µM; 1.3% of 310,000 active;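 active means compounds whose thallium flux B-score, printed positive for inhibition, exceeds three library SD while starting fluorescence stays within three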;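 further: channel opened by potassium depolarization with thallium stimulus after 20 min compound exposure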
KCNK3 block: human KCNK3 channel inhibition, primary screen; CHO-KCNK3 thallium flux, FluxOR fluorescence; hits give low values; B-score at 10 µM; AID 602410; 0.84% of 340,000 active;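 active means B-score under library mean minus 4 SD, starting fluorescence ratio at most library mean plus 5 SD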;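 further: more negative B-score means stronger inhibition of thallium flux through KCNK3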
hERG rescue: compounds protecting human hERG from proarrhythmic drug block. Q12809. CHO-hERG, FluxOR thallium flux, dofetilide IC70 present. activation (rescue from dofetilide block), less the hit threshold, % at 10 µM. 0.51% of 310,000 active. AID 1511;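 active means activation above the mean of controls blocked by dofetilide plus 5 SD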;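 further: thallium influx through hERG after potassium depolarization seen as dye fluorescence rise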
KCC2 mod: modulators of human KCC2 chloride dependent transport. 2.2% of 190,000 active. B-score of Tl+ flux slope (higher = more flux/activation; lower = inhibition) at 10 µM. KCC2 cells, thallium flux FluoZin-2 fluorescence. Q9H2X9;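 active means thallium flux slope and its plate-corrected score both differing from the plate sample mean at a set confidence after two filtering rounds, in either direction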;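 further: slope of fluorescence scaled to starting intensity during 10 to 20 s after thallium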
KCNQ1 pot: potentiates or activates the human KCNQ1 potassium channel. P51787. CHO-K1 KCNQ1, thallium flux FluxOR fluorescence; hits give high values. B-score at 10 µM. 0.35% of 310,000 active;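 active means fluorescence ratio B-score, a plate-corrected score, at least three library SD, with initial intensity B-score within 5 SD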
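Test system: CHO-K1 cells stably expressing KCNQ1 / Medium: assay buffer / Also added: depolarizing K+/Tl+ stimulus, K2SO4 and Tl2SO4 each 12.5 mM in 5x stock / Incubation: 90 min dye loading and 20 min compound exposure, both at room temperature / Signal: thallium influx via FluxOR fluorescence, kinetic imaging / Evaluation: B score of baseline-normalized fluorescence ratio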
KCNK9 inh conf: confirmation of human KCNK9 potassium channel inhibitors. shares compounds with KCNK9 inh. HEK293 KCNK9 cells, FluxOR thallium flux fluorescence. inhibition, % at 10 µM. 43% of 4,900 active. AID 492992;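 active means thallium signal inhibited by more than 5 SD of the compound-free buffer control wells, on both duplicate plates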;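 further: 0% = assay buffer control wells without compound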
Kir2-1 spec: mouse Kir2.1 off-target activity of KCNK9 modulators. AID 492993. inhibition, % at 10 µM. Kir2.1 cells, FluxOR thallium flux fluorescence. shares compounds with KCNK9 inh. 4% of 4,900 active;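 active means thallium signal drop more than 5 SD beyond the mean of the no-compound control wells, seen in both duplicate plates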;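 further: signal is fluorescence rise after thallium addition divided by baseline fluorescence; plate controls were assay buffer only for no effect and full block by chlorpromazine control for full effect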
Target sequence (P35561 whole entry, looked up): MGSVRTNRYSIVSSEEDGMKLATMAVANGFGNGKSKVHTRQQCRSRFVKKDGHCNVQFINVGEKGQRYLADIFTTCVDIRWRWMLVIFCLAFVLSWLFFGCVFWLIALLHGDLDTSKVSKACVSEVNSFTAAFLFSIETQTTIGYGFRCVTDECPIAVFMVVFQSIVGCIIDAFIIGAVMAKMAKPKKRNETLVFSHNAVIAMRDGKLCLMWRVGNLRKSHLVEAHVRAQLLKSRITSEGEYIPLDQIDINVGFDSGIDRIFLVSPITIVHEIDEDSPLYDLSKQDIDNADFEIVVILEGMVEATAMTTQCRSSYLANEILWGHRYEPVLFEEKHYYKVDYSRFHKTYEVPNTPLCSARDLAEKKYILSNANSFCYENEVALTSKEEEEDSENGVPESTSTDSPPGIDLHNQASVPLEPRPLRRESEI
HEK293 Tl ctr: second check of KCNK9 modulator effects in non-induced HEK293 cells. shares compounds with KCNK9 inh. FluxOR thallium flux. inhibition, % at 10 µM. 40% of 4,900 active;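 active means thallium signal drop beyond 5 SD of the untreated control mean, on both duplicate plates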;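 further: plate controls were buffer only IC0 wells for no effect and SID17386958 at its maximal inhibitory level for full effect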
The depositor's hits bear a star; i = inactive; / = not tested or not shown. Rows were chosen to be rich in hits. Some 4.1% of all compounds tested hit in one or more screens of this group.

SMILES | KCNK9 inh | KCNQ1 inh | KCNK3 block | hERG rescue | KCC2 mod | KCNQ1 pot | KCNK9 inh conf | Kir2-1 spec | HEK293 Tl ctr
COc1ccccc1N1CCN(Cc2ccc(OC)c(OC)c2OC)CC1 | i | i | i | -8 | 1.1 | i | / | / | /
Cc1ccccc1OCC(=O)OCC(=O)NCc1ccccc1Cl | / | / | i | / | / | / | / | / | /
C#CCOCCOCCOCCNc1nc(N2CCN(C(=O)[C@H](CCCCN)n3cc(CCCC)nn3)CC2)nc(N2CCN(C(=O)[C@H](CCCCN)n3cc(CCC(=O)O)nn3)CC2)n1 | / | / | i | / | / | / | / | / | /
CCn1cc(SCC(=O)N2CCc3ccccc32)c2ccccc21 | i | i | i | -7 | -0.68 | i | i | 40%* | i
Cc1ccc(C(=O)COC(=O)C2C3C=CC(C3)C2C(=O)OCC(=O)c2ccc(C)c(C)c2)cc1C (stereo not drawn) | i | i | i | -10 | 0.34 | i | i | i | i
COc1ccc(C(=O)C2CCCN(C(=O)c3cccs3)C2)cc1F (stereo not drawn) | i | i | i | -13 | -0.42 | i | i | i | i
CN(C)CCCn1c2c(c(SCC(=O)Nc3nccs3)nc1=O)CCC2 | i | i | i | -10 | / | i | / | / | /
CN(C)S(=O)(=O)c1ccc(N2CCCC2)c(C(=O)Nc2ccccc2Br)c1 | i | i | i | -11 | / | i | i | i | i
O=C(CSc1nc2ccccc2c2c1CCCC2)N1CCOCC1 | i | i | i | -13 | / | i | i | i | i
COc1ccccc1OCCOc1ccc(/C=C2\C(=N)N3N=C(S(C)(=O)=O)SC3=NC2=O)cc1 | i | i | i | -26 | / | i | i | i | i
CC(C)CC1Nc2ncnc(N3CCCCC3)c2N(Cc2ccc(Br)cc2)C1=O (stereo not drawn) | -14* | i | i | -13 | / | i | 76%* | i | 50%*
Cc1nn(C(C)(C)C)c(OC(=O)c2ccc3c(c2)OCO3)c1Sc1ccccc1 | i | i | i | -10 | 0.045 | i | / | / | /
N#Cc1ccccc1NC(=O)COC(=O)c1ccc2c(c1)OCO2 | / | / | i | / | / | / | / | / | /
CCc1ccc(C(=O)N2CCC(c3nc4ccccc4s3)CC2)cc1 | i | i | i | -13 | -0.31 | i | i | i | i
Cc1cccc(C(=O)O/N=C/c2c(Cl)n(C)c3ccccc23)c1 | -12* | i | i | -8 | -0.52 | i | 48%* | i | 34%*
O=C(CC12CC3CC(CC(C3)C1)C2)NCC(=O)OCc1cc(=O)oc2ccc3ccccc3c12 | -15* | i | i | -7 | 0.65 | i | 62%* | i | i
COc1ccc(S(=O)(=O)N(CC(=O)N2CCCCCC2)c2ccccc2OC)cc1 | i | i | i | -9 | / | i | / | / | /
CCn1nc(C(=O)NCc2ccco2)c(Cl)c1Cl | i | i | i | -6 | 0.75 | i | / | / | /
Cc1ccc(-c2csc(NC(=O)c3cccc(C)c3)c2C(=O)O)cc1 | i | i | i | -9 | / | i | i | i | i
Cc1c(C(=O)Nc2ccc(-c3nnc4n3CCCCC4)cc2)oc2c1ccc1ccccc12 | -12* | i | i | -8 | 0.28 | i | i | i | 30%*
Cc1nc(Cl)c(N=Cc2cccc([N+](=O)[O-])c2)c(Cl)n1 | i | i | i | -2 | / | i | / | / | /
Cc1cc(O)cc2c1C1CCC3(C)C(=O)CCC3C1C=C2 (stereo not drawn) | / | / | i | / | / | / | / | / | /
Cc1ccc(SCc2ccc(C(=O)N3CCCC3)cc2)cc1 | i | i | i | 5.7* | -1.2 | i | i | i | i
CCC(C(=O)NC1CCCC1)N(C(=O)c1snc(C(N)=O)c1N)c1ccc(C)cc1C (stereo not drawn) | i | i | i | -5 | / | i | / | / | /
COc1ccc(S(=O)(=O)N(C)CC(=O)NCCCn2ccnc2)cc1Cl | i | i | i | -10 | / | i | / | / | /
SMILES | KCNK9 inh | KCNQ1 inh | KCNK3 block | hERG rescue | KCC2 mod | KCNQ1 pot | KCNK9 inh conf | Kir2-1 spec | HEK293 Tl ctr
Cc1ccc(N2CC(NC(=O)C(=O)c3c(C)[nH]c4ccccc34)CC2=O)cc1C (stereo not drawn) | i | i | i | -14 | / | i | / | / | /
Cc1ccc2sc(C)cc(=O)c2c1 | / | / | i | / | / | / | / | / | /
O=C(c1ccc(F)cc1)N1CCCCC(Sc2nnc3ccccn23)C1=O (stereo not drawn) | i | i | i | -2 | -0.086 | i | / | / | /
COc1ccc(CN2CCCC(C(=O)c3ccc(SC)cc3)C2)cc1Cn1cccn1 (stereo not drawn) | i | i | i | -16 | / | i | i | i | i
O=C(CCCc1ccccc1)NCCCc1ccccc1 | i | i | i | 0 | / | i | i | i | i
CC(C)(C)OC(=O)N1Cc2ccccc2C[C@H]1C(=O)NCC(=O)NC1CCCCC1 | i | i | i | -7 | / | i | / | / | /
O=C(Nc1ccccc1)OCCCCOC(=O)Nc1ccccc1 | / | / | i | / | / | / | / | / | /
O=C(CSc1nncc2ccccc12)N1CCOCC1 | i | i | i | -12 | 0.34 | i | / | / | /
CN(CC1CCN(CCc2cccc(C(F)(F)F)c2)CC1)C(=O)c1ccc(F)cc1 | i | i | i | -2 | / | i | i | i | i
Cc1ccc(Nc2nc3ccccc3nc2-n2nc(C)cc2C)cc1 | -9.8* | i | i | -10 | -0.036 | i | 57%* | i | 32%*
Cc1ccccc1C(=O)NC1CC2CCCC(C1)N2Cc1ccccc1 (stereo not drawn) | i | i | i | -11 | / | i | i | i | i
CC(C)(C)c1ccc(CN(Cc2ccco2)Cc2nnnn2C2CCCC2)cc1 | -14* | 6* | i | -24 | -1.8 | i | 62%* | i | 49%*
Cc1ccc(S(=O)(=O)NC(=O)c2ccc(-c3ccc(C)c4ccccc34)o2)cc1 | i | i | i | -19 | / | i | i | i | i
O=C(NC12CC3CC(CC(C3)C1)C2)c1ccc([N+](=O)[O-])o1 | i | i | i | -10 | / | i | / | / | /
